Results: ChEMBL document CHEMBL1145867, “Muraymycins, novel peptidoglycan biosynthesis inhibitors: synthesis and SAR of their analogues” (2003)
Values after ≈ are worked out from the molar mass of the structure shown. Active and inactive are the calls of the source. The calls are words filed in the database; no cut-off is given here.

How the values were obtained:
[1] = The inhibitory activity of compound against MraY or MurG at 50 ug/mL; Inhibit
Enterococcus sp. = test: In vitro antimicrobial activity against Enterococci; assay type: functional
Outline: (§1)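 Broth microdilution per NCCLS guidance. Serial dilutions of each agent in microtiter plates are inoculated with each organism to 10⁵ CFU/mL and incubated 18–22 h at 35 C in ambient air. MIC is the lowest concentration giving complete growth inhibition, judged by the unaided eye.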

[2] = The inhibitory activity of compound against MraY or MurG at 6.25 ug/mL; No Inhibition
[3] = The inhibitory activity of compound against MraY or MurG at 25 ug/mL; No Inhibition
[4] = The inhibitory activity of compound against MraY or MurG at 100 ug/mL; Inhibit
Bacteria = test: In vitro antimicrobial activity against gram-negative organisms (10); assay type: functional; outline: as §1
Staphylococcus sp. = test: In vitro antimicrobial activity against Staphylococci; assay type: functional, staphyl ococcus species; outline: as §1
[5] = The inhibitory activity of compound against MraY or MurG at 12.5 ug/mL; No Inhibition
[6] = The inhibitory activity of compound against MraY or MurG at 50 ug/mL; No Inhibition
[7] = The inhibitory activity of compound against MraY or MurG at 100 ug/mL; No Inhibition

Inhibitory activity [1] | MIC (Enterococcus sp.) | Inhibitory activity [2] | Inhibitory activity [3] | Inhibitory activity [4] | MIC (Bacteria) | MIC (Staphylococcus sp.) | Inhibitory activity [5] | Inhibitory activity [6] | Inhibitory activity [7] | SMILES
Inhibit | 4 µg/mL (≈ 4.06 µM) | inactive | inactive | Inhibit | 128 µg/mL (≈ 130 µM) | 16 µg/mL (≈ 16.3 µM) | inactive |  |  | COc1ccc(Cn2c(=O)ccn([C@@H]3OC([C@H](O)[C@H](NCCCNC(=O)[C@H](N)CC(=O)OCc4ccccc4)C(=O)OC(C)(C)C)[C@@H](O[Si](C)(C)C(C)(C)C)[C@H]3O[Si](C)(C)C(C)(C)C)c2=O)cc1 (stereo partly drawn)
 | > 128 µg/mL |  |  |  | > 128 µg/mL | 128 µg/mL (≈ 117 µM) |  |  |  | COc1ccc(Cn2c(=O)ccn([C@@H]3OC([C@H](O)[C@H](NCCCNC(=O)[C@@H](CCC(=O)OC(C)(C)C)NC(=O)OCc4ccccc4)C(=O)OC(C)(C)C)[C@@H](O[Si](C)(C)C(C)(C)C)[C@H]3O[Si](C)(C)C(C)(C)C)c2=O)cc1 (stereo partly drawn)
 | > 128 µg/mL |  |  |  | > 128 µg/mL | > 128 µg/mL |  |  |  | COc1ccc(Cn2c(=O)ccn([C@@H]3OC([C@H](O)[C@H](NCCCNC(=O)[C@@H](CCCCNC(=O)OCc4ccccc4)NC(=O)OCc4ccccc4)C(=O)OC(C)(C)C)[C@@H](O[Si](C)(C)C(C)(C)C)[C@H]3O[Si](C)(C)C(C)(C)C)c2=O)cc1 (stereo partly drawn)
 | > 128 µg/mL | inactive | inactive |  | > 128 µg/mL | > 128 µg/mL | inactive | inactive | inactive | COc1ccc(Cn2c(=O)ccn([C@@H]3OC([C@H](O)[C@H](NCCCNC(=O)[C@@H](CC(C)C)NC(=O)[C@H](CCCN=C(N)N)NC(=O)N[C@H](C(=O)O)C(C)C)C(=O)O)[C@@H](O)[C@H]3O)c2=O)cc1 (stereo partly drawn)
 | > 128 µg/mL |  |  |  | > 128 µg/mL | > 128 µg/mL |  |  |  | COc1ccc(Cn2c(=O)ccn([C@@H]3OC([C@H](O)[C@H](NCCCNC(=O)[C@@H](CC(C)C)NC(=O)[C@H](CCC/N=C(\N)N[N+](=O)[O-])NC(=O)N[C@H](C(=O)OCc4ccccc4)C(C)C)C(=O)OC(C)(C)C)[C@@H](O[Si](C)(C)C(C)(C)C)[C@H]3O[Si](C)(C)C(C)(C)C)c2=O)cc1 (stereo partly drawn)
 | 4 µg/mL (≈ 3.58 µM) |  |  |  | > 128 µg/mL | > 128 µg/mL |  |  |  | COc1ccc(Cn2c(=O)ccn([C@@H]3OC([C@H](O)[C@H](NCCCNC(=O)[C@@H](CC(=O)OCc4ccccc4)NC(=O)OCc4ccccc4)C(=O)OC(C)(C)C)[C@@H](O[Si](C)(C)C(C)(C)C)[C@H]3O[Si](C)(C)C(C)(C)C)c2=O)cc1 (stereo partly drawn)
 | 128 µg/mL (≈ 130 µM) |  |  |  | > 128 µg/mL | > 128 µg/mL |  |  |  | COc1ccc(Cn2c(=O)ccn([C@@H]3OC([C@H](O)[C@H](NCCCNC(=O)[C@@H](C)NC(=O)OCc4ccccc4)C(=O)OC(C)(C)C)[C@@H](O[Si](C)(C)C(C)(C)C)[C@H]3O[Si](C)(C)C(C)(C)C)c2=O)cc1 (stereo partly drawn)
 | > 128 µg/mL |  |  |  | > 128 µg/mL | > 128 µg/mL |  |  |  | COc1ccc(Cn2c(=O)ccn([C@@H]3OC([C@H](O)[C@H](NCCCNC(=O)[C@H](NC(=O)[C@H](CCC/N=C(\N)N[N+](=O)[O-])NC(=O)N[C@H](C(=O)OCc4ccccc4)C(C)C)C(O)C(C)C)C(=O)OC(C)(C)C)[C@@H](O[Si](C)(C)C(C)(C)C)[C@H]3O[Si](C)(C)C(C)(C)C)c2=O)cc1 (stereo partly drawn)
 | > 128 µg/mL |  |  |  | > 128 µg/mL | > 128 µg/mL |  |  |  | COc1ccc(Cn2c(=O)ccn([C@@H]3OC([C@H](O)[C@H](NCCCNC(=O)[C@H](N)CC(C)C)C(=O)OC(C)(C)C)[C@@H](O)[C@H]3O)c2=O)cc1 (stereo partly drawn)
 | > 128 µg/mL |  |  |  | > 128 µg/mL | > 128 µg/mL |  |  |  | COc1ccc(Cn2c(=O)ccn([C@@H]3OC([C@H](O)[C@H](NCCCNC(=O)[C@@H](CC(C)C)NC(=O)OCc4ccccc4)C(=O)OC(C)(C)C)[C@@H](O)[C@H]3O)c2=O)cc1 (stereo partly drawn)
 | 128 µg/mL (≈ 123 µM) |  |  |  | > 128 µg/mL | > 128 µg/mL |  |  |  | COc1ccc(Cn2c(=O)ccn([C@@H]3OC([C@H](O)[C@H](NCCCNC(=O)[C@H](NC(=O)OCc4ccccc4)C(O)C(C)C)C(=O)OC(C)(C)C)[C@@H](O[Si](C)(C)C(C)(C)C)[C@H]3O[Si](C)(C)C(C)(C)C)c2=O)cc1 (stereo partly drawn)
